In ChEMBL document CHEMBL1268908, “Design, synthesis, radiolabeling, and in vivo evaluation of carbon-11 labeled N-[2-[4-(3-cyanopyridin-2-yl)piperazin-1-yl]ethyl]-3-methoxybenzamide, a potential positron emission tomography tracer for the dopamine D(4) receptors” (J Med Chem, 2010):

Key:
Format in all cases: ADME, organism-based, Macaca mulatta
[1] = Biodistribution in rhesus monkey cingulate cortex at 150.3 MBq, iv after 0.25 mins; conditions: in vivo, 15 s
Procedure, shortened: (§1)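 Male rhesus monkey under ketamine (10 mg/kg im) with head fixation. After a 20 min 68Ge-68Ga transmission scan, the [11C]-labelled tracer in saline (pH 7.4) was injected iv, at 2.9 TBq/μmol specific radioactivity at injection. A dynamic 3D PET scan followed over 90 min (6×0.5, 7×1, 20×2, 8×5 min frames). Regions were defined on T1-weighted 1.5 T MRI, and uptake is given as %ID/mL.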

[2] = system: Striatum; experiment: Biodistribution in rhesus monkey striatum at 150.3 MBq, iv after 0.75 mins; conditions: in vivo, 45 s
[3] = system: Hippocampus; experiment: Biodistribution in rhesus monkey hippocampus at 150.3 MBq, iv after 1.25 mins; conditions: in vivo, 75 s
Procedure, shortened: (§2)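 Single male rhesus monkey anesthetized with ketamine 10 mg/kg im, head fixed. Attenuation correction by 20 min 68Ge-68Ga transmission scan. [11C]-tracer in saline (pH 7.4) given iv, specific radioactivity 2.9 TBq/μmol at injection. Dynamic 3D PET emission scan over 90 min in frames of 0.5 to 5 min. MRI T1 images used to define VOIs. Uptake expressed as […].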

[4] = Biodistribution in rhesus monkey cerebellum at 150.3 MBq, iv after 2.25 mins; conditions: in vivo, 135 s; procedure, shortened: as §1
[5] = Biodistribution in rhesus monkey cingulate cortex at 150.3 MBq, iv after 3.5 mins; conditions: in vivo; procedure, shortened: as §1
[6] = system: Striatum; experiment: Biodistribution in rhesus monkey striatum at 150.3 MBq, iv after 5.5 mins; conditions: in vivo
[7] = Biodistribution in rhesus monkey occipital lobe at 150.3 MBq, iv after 5.5 mins; conditions: in vivo
[8] = system: Hippocampus; experiment: Biodistribution in rhesus monkey hippocampus at 150.3 MBq, iv after 7.5 mins; conditions: in vivo, 0.125 h
Procedure, shortened: (§3)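 Male rhesus monkey under ketamine 10 mg/kg im, head fixed; 20 min 68Ge-68Ga transmission scan, then 90 min dynamic 3D PET (6×0.5, 7×1, 20×2, 8×5 min frames) after iv [11C]-labelled tracer in saline, specific radioactivity about 2.9 TBq/μmol at injection. Regions defined on T1-weighted MRI; uptake expressed as % injected dose per mL.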

[9] = system: Striatum; experiment: Biodistribution in rhesus monkey striatum at 150.3 MBq, iv after 9.5 mins; conditions: in vivo
[10] = Biodistribution in rhesus monkey occipital lobe at 150.3 MBq, iv after 9.5 mins; conditions: in vivo
[11] = system: Striatum; experiment: Biodistribution in rhesus monkey striatum at 150.3 MBq, iv after 11 mins; conditions: in vivo
[12] = Biodistribution in rhesus monkey cerebellum at 150.3 MBq, iv after 11 mins; conditions: in vivo; procedure, shortened: as §1
[13] = Biodistribution in rhesus monkey cerebellum at 150.3 MBq, iv after 15 mins; conditions: in vivo, 0.25 h; procedure, shortened: as §1
[14] = system: Striatum; experiment: Biodistribution in rhesus monkey striatum at 150.3 MBq, iv after 19 mins; conditions: in vivo
[15] = Biodistribution in rhesus monkey cingulate cortex at 150.3 MBq, iv after 21 mins; conditions: in vivo, 0.35 h; procedure, shortened: as §1
[16] = Biodistribution in rhesus monkey entorhinal cortex at 150.3 MBq, iv after 21 mins; conditions: in vivo, 0.35 h; procedure, shortened: as §2
[17] = Biodistribution in rhesus monkey entorhinal cortex at 150.3 MBq, iv after 23 mins; conditions: in vivo; procedure, shortened: as §2
[18] = system: Striatum; experiment: Biodistribution in rhesus monkey striatum at 150.3 MBq, iv after 23 mins; conditions: in vivo
[19] = system: Hippocampus; experiment: Biodistribution in rhesus monkey hippocampus at 150.3 MBq, iv after 25 mins; conditions: in vivo; procedure, shortened: as §2
[20] = system: Striatum; experiment: Biodistribution in rhesus monkey striatum at 150.3 MBq, iv after 25 mins; conditions: in vivo
[21] = Biodistribution in rhesus monkey cingulate cortex at 150.3 MBq, iv after 29 mins; conditions: in vivo; procedure, shortened: as §1
[22] = Biodistribution in rhesus monkey retina at 150.3 MBq, iv after 29 mins; conditions: in vivo
[23] = Biodistribution in rhesus monkey cingulate cortex at 150.3 MBq, iv after 31 mins; conditions: in vivo; procedure, shortened: as §1
[24] = system: Striatum; experiment: Biodistribution in rhesus monkey striatum at 150.3 MBq, iv after 31 mins; conditions: in vivo
[25] = Biodistribution in rhesus monkey entorhinal cortex at 150.3 MBq, iv after 33 mins; conditions: in vivo, 0.55 h; procedure, shortened: as §2
[26] = Biodistribution in rhesus monkey entorhinal cortex at 150.3 MBq, iv after 35 mins; conditions: in vivo; procedure, shortened: as §2
[27] = Biodistribution in rhesus monkey entorhinal cortex at 150.3 MBq, iv after 39 mins; conditions: in vivo, 0.65 h; procedure, shortened: as §2
[28] = Biodistribution in rhesus monkey cingulate cortex at 150.3 MBq, iv after 41 mins; conditions: in vivo; procedure, shortened: as §1
[29] = system: Striatum; experiment: Biodistribution in rhesus monkey striatum at 150.3 MBq, iv after 43 mins; conditions: in vivo
[30] = system: Striatum; experiment: Biodistribution in rhesus monkey striatum at 150.3 MBq, iv after 45 mins; conditions: in vivo, 0.75 h
[31] = system: Hippocampus; experiment: Biodistribution in rhesus monkey hippocampus at 150.3 MBq, iv after 47 mins; conditions: in vivo; procedure, shortened: as §3
[32] = Biodistribution in rhesus monkey entorhinal cortex at 150.3 MBq, iv after 47 mins; conditions: in vivo; procedure, shortened: as §2
[33] = system: Striatum; experiment: Biodistribution in rhesus monkey striatum at 150.3 MBq, iv after 47 mins; conditions: in vivo
[34] = Biodistribution in rhesus monkey cingulate cortex at 150.3 MBq, iv after 57.5 mins; conditions: in vivo; procedure, shortened: as §2
[35] = Biodistribution in rhesus monkey entorhinal cortex at 150.3 MBq, iv after 62.5 mins; conditions: in vivo; procedure, shortened: as §2
[36] = system: Hippocampus; experiment: Biodistribution in rhesus monkey hippocampus at 150.3 MBq, iv after 67.5 mins; conditions: in vivo, 1.125 h; procedure, shortened: as §3
[37] = Biodistribution in rhesus monkey retina at 150.3 MBq, iv after 77.5 mins; conditions: in vivo
[38] = system: Hippocampus; experiment: Biodistribution in rhesus monkey hippocampus at 150.3 MBq, iv after 87.5 mins; conditions: in vivo; procedure, shortened: as §3
[39] = Biodistribution in rhesus monkey entorhinal cortex at 150.3 MBq, iv after 87.5 mins; conditions: in vivo; procedure, shortened: as §2
[40] = Biodistribution in rhesus monkey cerebellum at 150.3 MBq, iv after 2.75 mins; conditions: in vivo, 165 s; procedure, shortened: as §1
[41] = Biodistribution in rhesus monkey retina at 150.3 MBq, iv after 2.75 mins; conditions: in vivo, 165 s
[42] = system: Striatum; experiment: Biodistribution in rhesus monkey striatum at 150.3 MBq, iv after 8.5 mins; conditions: in vivo
[43] = Biodistribution in rhesus monkey cerebellum at 150.3 MBq, iv after 8.5 mins; conditions: in vivo; procedure, shortened: as §1
[44] = Biodistribution in rhesus monkey occipital lobe at 150.3 MBq, iv after 52.5 mins; conditions: in vivo, 0.875 h
[45] = Biodistribution in rhesus monkey retina at 150.3 MBq, iv after 52.5 mins; conditions: in vivo, 0.875 h
[46] = Biodistribution in rhesus monkey cingulate cortex at 150.3 MBq, iv after 72.5 mins; conditions: in vivo; procedure, shortened: as §2
[47] = system: Striatum; experiment: Biodistribution in rhesus monkey striatum at 150.3 MBq, iv after 72.5 mins; conditions: in vivo
[48] = Biodistribution in rhesus monkey cerebellum at 150.3 MBq, iv after 72.5 mins; conditions: in vivo; procedure, shortened: as §1

SMILES: [11CH3]Oc1cccc(C(=O)NCCN2CCN(c3ncccc3C#N)CC2)c1
- Drug uptake [1]: 46.02 kBq/ml
- Drug uptake [2]: 64.38 kBq/ml
- Drug uptake [3]: 55.94 kBq/ml
- Drug uptake [4]: 44.35 kBq/ml
- Drug uptake [5]: 42.88 kBq/ml
- Drug uptake [6]: 39.4 kBq/ml
- Drug uptake [7]: 32.15 kBq/ml
- Drug uptake [8]: 34.09 kBq/ml
- Drug uptake [9]: 31.24 kBq/ml
- Drug uptake [10]: 25.01 kBq/ml
- Drug uptake [11]: 28.08 kBq/ml
- Drug uptake [12]: 24.15 kBq/ml
- Drug uptake [13]: 19.28 kBq/ml
- Drug uptake [14]: 20.01 kBq/ml
- Drug uptake [15]: 17.1 kBq/ml
- Drug uptake [16]: 19.46 kBq/ml
- Drug uptake [17]: 16.74 kBq/ml
- Drug uptake [18]: 18.52 kBq/ml
- Drug uptake [19]: 16.72 kBq/ml
- Drug uptake [20]: 17.99 kBq/ml
- Drug uptake [21]: 15.04 kBq/ml
- Drug uptake [22]: 56.95 kBq/ml
- Drug uptake [23]: 14.33 kBq/ml
- Drug uptake [24]: 14.4435 kBq/ml
- Drug uptake [25]: 16.29 kBq/ml
- Drug uptake [26]: 11.33 kBq/ml
- Drug uptake [27]: 13.49 kBq/ml
- Drug uptake [28]: 10.93 kBq/ml
- Drug uptake [29]: 11.39 kBq/ml
- Drug uptake [30]: 11.04 kBq/ml
- Drug uptake [31]: 9.35 kBq/ml
- Drug uptake [32]: 11.44 kBq/ml
- Drug uptake [33]: 10.6 kBq/ml
- Drug uptake [34]: 10.34 kBq/ml
- Drug uptake [35]: 10.43 kBq/ml
- Drug uptake [36]: 8.799 kBq/ml
- Drug uptake [37]: 50.63 kBq/ml
- Drug uptake [38]: 8.159 kBq/ml
- Drug uptake [39]: 10.53 kBq/ml
- Drug uptake [40]: 41.81 kBq/ml
- Drug uptake [41]: 37.33 kBq/ml
- Drug uptake [42]: 31.7 kBq/ml
- Drug uptake [43]: 27.59 kBq/ml
- Drug uptake [44]: 9.487 kBq/ml
- Drug uptake [45]: 55.05 kBq/ml
- Drug uptake [46]: 9.513 kBq/ml
- Drug uptake [47]: 9.016 kBq/ml
- Drug uptake [48]: 8.18 kBq/ml
